Measured values published in ChEMBL document CHEMBL1144432, “New inhibitors of rabbit muscle triose-phosphate isomerase” (Bioorg Med Chem Lett, 2005).

Experiments:
[1] = target: T1, Triosephosphate isomerase (Oryctolagus cuniculus, UniProt P00939); test: Inhibitory concentration against rabbit muscle triose-phosphate isomerase; parameters: species or system Muscle tissue
[2] = Inhibitory concentration against class II fructose-bisphosphate aldolase
[3] = Binding affinity against class II fructose-bisphosphate aldolase
[4] = target: T1, Triosephosphate isomerase; test: Binding affinity against rabbit muscle triose-phosphate isomerase; parameters: species or system Muscle tissue
Method in brief: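 Rabbit muscle TIM, converting G3P to DHAP, was coupled to a large excess of glycerol-3-phosphate dehydrogenase. NADH consumption was followed at 340 nm. The G3P level was estimated enzymatically with the same coupled system. The cuvette was preincubated 10 min at 25 C, and the reaction was started with G3P (0–250). Inhibitor was tested at 0–30 µM, with inhibition analysed on double-reciprocal plots against 1/[G3P].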

T1 sequence (P00939 whole entry): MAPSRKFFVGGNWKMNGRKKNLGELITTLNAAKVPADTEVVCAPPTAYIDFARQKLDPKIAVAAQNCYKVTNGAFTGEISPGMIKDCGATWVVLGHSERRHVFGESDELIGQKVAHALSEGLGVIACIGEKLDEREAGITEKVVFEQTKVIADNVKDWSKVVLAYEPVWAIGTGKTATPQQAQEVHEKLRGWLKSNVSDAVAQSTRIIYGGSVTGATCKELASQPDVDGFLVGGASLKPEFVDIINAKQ

SMILES	IC50 [1] [µM]	IC50 [2] [µM]	Ki [3] [µM]	Ki [4] [µM]
NNC(=O)CCP(=O)(O)O	27000	3630	–	–
N/C(COP(=O)(O)O)=N/O	–	–	2.3	4.5
O=C(CCP(=O)(O)O)NO	–	–	145	159
N/C(CCP(=O)(O)O)=N\O	9600	3420	–	–
O=C(COP(=O)(O)O)NO [PHOSPHOGLYCOLOHYDROXAMATE]	–	–	0.01	3
NNC(=O)COP(=O)(O)O [PHOSPHORIC ACID MONOHYDRAZINOCARBONYLMETHYL ESTER]	–	–	0.34	111
